{
  "source": "paper PMC8777244",
  "about": "(Biochemistry and Biophysics Reports, 2022)",
  "key": {"[1]": {"assay": "Size-exclusion chromatography, oligomeric states", "format": "physicochemical", "outline": "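HPLC gel filtration of amylose-purified MBP-fused NOX5 dehydrogenase domain, run against CaM and BSA references. Column equilibrated in Tris pH 7.5 (50 mM per figure legends, 20 mM per methods) with 0.2 M NaCl (0.2–0.5 M range), plus 2 mM Ca²⁺ or 1 mM EDTA. Runs at 1.0 mL/min with 280 nm detection. 2 M urea added to partially dissociate oligomers. Species assigned by elution time.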"}, "CaM [2]": {"tested_on": "CaM", "assay": "CaM/D-CMBD binding by Dansyl fluorescence", "outline": "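N-terminally Dansyl-labelled Nox5β CMBD peptide (residues 671–689) was titrated with CaM at room temperature. Excitation was 335 nm, with 2/5 nm slits. Buffer was 50 mM Tris, pH 7.5, with 2 mM Ca²⁺ or 1 mM EDTA. Emission maxima and intensity changes were recorded and fitted following earlier work. Values are mean ± SD of at least three runs.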"}, "CaM [3]": {"tested_on": "CaM", "assay": "CaM interaction by size-exclusion chromatography", "format": "binding", "conditions": "D-CMBD with CaM; for Complex with CaM in SEC, Ca^2+: 0.2 M NaCl, 2 mM Ca^2+", "outline": "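HPLC size-exclusion used a Shodex KW802.5 column at 1.0 mL/min with 280 nm detection. Buffer was Tris, pH 7.5, with 0.2 M NaCl (range 0.2–0.5 M) plus 2 mM Ca²⁺ or 1 mM EDTA. Samples were filtered through 0.45 μm. MBP-DH constructs, alone or mixed with CaM or Dansyl-CaM, were compared with BSA. Collected fractions were assayed for Dansyl fluorescence.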"}, "CaM [4]": {"tested_on": "CaM", "assay": "CaM/CMBD binding by Trp fluorescence"}, "CaM [5]": {"tested_on": "CaM", "conditions": "Ca^2+-CaM; ref [11]; cited from earlier work"}, "CaM [6]": {"tested_on": "CaM", "conditions": "ref [17]; cited from earlier work"}, "CaM [7]": {"tested_on": "CaM", "assay": "CaM/CMBD binding by Trp fluorescence anisotropy", "conditions": "Ca^2+", "outline": "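Trp anisotropy of 1 μM CMBD peptide (residues 671–689) was recorded during CaM titration. Excitation was 280 or 295 nm, and excitation and emission slits were both 10 nm, with polarizers. Buffer was 50 mM Tris, pH 7.5, 2 mM Ca²⁺, at room temperature. Anisotropy values were fitted following earlier work. Values are mean ± SD of at least three runs.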"}, "CaM [8]": {"tested_on": "CaM", "conditions": "titration curve inflection point; ref [18]; cited from earlier work"}, "CaM [9]": {"tested_on": "CaM", "assay": "CaM/CMBD binding by isothermal titration calorimetry", "outline": "(§1)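 ITC was run on a VP-ITC at 25 °C in 50 mM Tris, 2 mM Ca²⁺, pH 7.5, with 0.15–0.25 M NaCl added for salt studies. Injections were 5 or 10 μL over 10 or 20 s, spaced 120 s. Heat of dilution (titrant into buffer) was subtracted. Data were fitted with a one-set-of-sites model. Back-titration used 250 μM CaM into 40 μM CMBD. Values are mean ± SD.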"}, "CCaM": {"tested_on": "CCaM", "assay": "CMBD/CCaM binding by isothermal titration calorimetry", "conditions": "CMBD titrated into CCaM; 50 mM Tris, pH 7.5, 2 mM Ca^2+, 25 °C; mean ± SD", "outline": "as §1"}, "NCaM": {"tested_on": "NCaM", "assay": "CMBD/NCaM binding by isothermal titration calorimetry", "conditions": "CMBD titrated into NCaM; 50 mM Tris, pH 7.5, 2 mM Ca^2+, 25 °C; mean ± SD", "outline": "as §1"}, "D-CaM": {"tested_on": "D-CaM", "assay": "CMBD binding to Ca^2+-D-CaM by fluorescence", "conditions": "CMBD added to 2 μM D-CaM, 50 mM Tris, 2 mM Ca^2+, pH 7.5", "outline": "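D-CaM (Dansyl-labelled calmodulin) was excited at 335 nm, with excitation and emission slits of 2 and 5 nm, on a temperature-controlled fluorometer. Emission spectra were followed during titration with MBP-fused Nox5 dehydrogenase (DH) constructs or CMBD peptide. Buffer was 50 mM Tris, pH 7.5, with 2 mM Ca²⁺. Fits of intensity changes followed earlier work. Each measurement was done at least three times using 2–3 protein batches.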"}, "nitric oxide synthase": {"tested_on": "nitric oxide synthase", "conditions": "Cav-1p residues 82–101; ref [26]; cited from earlier work"}, "Nox5": {"tested_on": "Nox5", "conditions": "peptide from the scaffold domain of Cav-1; ref [13]; cited from earlier work"}},
  "note": "“And” between values parts separate entries of the source, which are not always exact repeats. Equal values may be shown once. “Also recorded” adds a separate entry of the source.",
  "data": [
    {"substance": "Bovine serum albumin (BSA): Bovine serum albumin, SEC standard [reference compound]", "values": [
      {"measurement": "SEC elution time, BSA monomer", "setting": "[1]; 50 mM Tris, pH 7.5, 0.2 M NaCl, 66 kDa", "value": 8.57, "unit": "min"},
      {"measurement": "SEC elution time, BSA dimer", "setting": "[1]; 50 mM Tris, pH 7.5, 0.2 M NaCl, 132 kDa", "value": 7.76, "unit": "min"},
      {"measurement": "SEC elution time, BSA trimer", "setting": "[1]; 50 mM Tris, pH 7.5, 0.2 M NaCl, 198 kDa", "value": 7.23, "unit": "min"}
    ]},
    {"substance": "H2NRPDWSKVFQKVAAEKKGKVCOOH [D-CMBD]", "values": [
      {"measurement": "Stoichiometry n[Peptide]/[Protein], CaM/D-CMBD", "setting": "CaM [2]; 2 μM D-CMBD titrated with CaM, Dansyl fluorescence, 50 mM Tris, pH 7.5, 2 mM Ca^2+, room temperature, mean ± SD", "value": "2.11 and 2.11 ± 0.11"},
      {"measurement": "Dansyl emission maximum, D-CMBD alone", "setting": "CaM [2]; Ca^2+", "value": 550, "unit": "nm"},
      {"measurement": "Dansyl emission maximum, D-CMBD with CaM", "setting": "CaM [2]; Ca^2+", "value": 518, "unit": "nm"},
      {"measurement": "Dansyl intensity increase on CaM binding", "setting": "CaM [2]; Ca^2+", "value": "~8", "unit": "fold"},
      {"measurement": "Binding affinity in the absence of Ca^2+", "setting": "CaM [2]; absence of Ca^2+ (EDTA), estimated, diminished in a higher ionic strength", "value": "~10^5 M^-1"},
      {"measurement": "SEC elution time, EDTA / apo", "setting": "[1]; KW802.5 column, 1.0 mL/min, 0.2 M NaCl, 1 mM EDTA, pH 7.5", "value": 25.67, "unit": "min"},
      {"measurement": "SEC elution time, Ca^2+", "setting": "[1]; KW802.5 column, 1.0 mL/min, 0.2 M NaCl, 2 mM Ca^2+, pH 7.5", "value": 29.31, "unit": "min"},
      {"measurement": "Dansyl fluorescence in CaM fraction, absence of Ca^2+", "setting": "CaM [3]; 1 mM EDTA", "value": "No Dansyl fluorescence was found in the CaM fractions"},
      {"measurement": "Complex with CaM in SEC, Ca^2+", "setting": "CaM [3]", "value": "complexed with Ca^2+-CaM when a large excess of CaM was included"}
    ]},
    {"substance": "H2NRPDWSKVFQKVAAEKKGKVCOOH [CMBD]", "values": [
      {"measurement": "Equivalents of CaM to saturate binding (intensity)", "setting": "CaM [4]; 330 nm, Ca^2+", "value": "one"},
      {"measurement": "Emission maximum, CaM-bound CMBD", "setting": "CaM [4]; Trp fluorescence upon addition of CaM, Ca^2+", "value": 330, "unit": "nm"},
      {"measurement": "CaM binding in the absence of Ca^2+ (CMBD)", "setting": "CaM [4]; Trp fluorescence, 50 mM Tris, pH 7.5, 1 mM EDTA", "value": "A similar finding using CMBD's Trp fluorescence was found in the absence of Ca^2+; also recorded: non-specific electrostatic interaction which is not biologically significant"},
      {"measurement": "Wavelength shift on CaM binding", "setting": "CaM [4]; Trp fluorescence, blue shift, Ca^2+", "value": "~20", "unit": "nm"},
      {"measurement": "ANS fluorescence decrease of CaM/CMBD", "setting": "CaM [5]", "value": "~3", "unit": "%"},
      {"measurement": "Binding mode in crystal structure", "setting": "CaM [6]", "value": "each of the two CMBD peptides is bound in the cleft formed in half-domain"},
      {"measurement": "Molar ratio at saturation (anisotropy)", "setting": "CaM [7]; 1 μM CMBD with CaM", "value": "~1.2"},
      {"measurement": "Trp anisotropy value (r), complexed with CaM (maximum)", "setting": "CaM [7]; 1 μM CMBD with CaM, emission 352 nm", "value": 0.136},
      {"measurement": "Trp anisotropy value (r), peptide alone", "setting": "CaM [7]; 1 μM CMBD, emission 352 nm", "value": 0.0405},
      {"measurement": "Ka, previous estimate", "setting": "CaM [8]", "value": "4e+07", "unit": "M⁻¹"},
      {"measurement": "Stoichiometry, previous estimate", "setting": "CaM [8]", "value": "near unity stoichiometry"},
      {"measurement": "nCaM/CMBD, ITC back-titration", "setting": "CaM [9]; 250 μM CaM into 40 μM CMBD, 25 °C", "value": 0.56},
      {"measurement": "Effect of NaCl on binding", "setting": "CaM [9]; 0.1 − 0.25 M NaCl", "value": "does not change significantly"},
      {"measurement": "Stoichiometry n[peptide]/Protein (nCMBD/CaM), ITC CaM/CMBD (back-titration)", "setting": "CaM [9]; converted from nCaM/CMBD, 250 μM CaM into 40 μM CMBD, 25 °C, mean ± SD", "value": "1.79 and 1.79 ± 0.11"},
      {"measurement": "Cooperativity of CMBD binding", "setting": "CaM [9]; two CMBD peptides on half-domains of CaM", "value": "no cooperativity was observed"},
      {"measurement": "Binding constant, ITC CMBD/CCaM", "setting": "CCaM", "value": "(9.50 ± 0.62) x 10^5 M^-1"},
      {"measurement": "Complex with CaM in SEC, Ca^2+", "setting": "CaM [3]", "value": "a stable Ca^2+-CaM/CMBD complex was formed in non-equilibrium system"},
      {"measurement": "Binding constant, ITC CMBD/NCaM", "setting": "NCaM", "value": "(2.42 ± 1.21) x 10^6 M^-1"},
      {"measurement": "Intensity change, CMBD with D-CaM", "setting": "D-CaM", "value": "very small intensity; also recorded: small intensity change"}
    ]},
    {"substance": "hemoglobin [reference compound]", "values": [
      {"measurement": "SEC elution time, reference protein", "setting": "[1]; 0.2 M NaCl, same settings", "value": 9.51, "unit": "min"}
    ]},
    {"substance": "Cav-1P: peptide from the scaffold domain of Cav-1 (residues 82–101) (DGIWKASFTTFTVTKYWFYR; UniProt Q03135 82-101, looked up, fragment)", "values": [
      {"measurement": "Effect on NO production", "setting": "nitric oxide synthase", "value": "inhibits the NO production"},
      {"measurement": "Effect on Nox5's superoxide-generating activity", "setting": "Nox5", "value": "inhibit the Nox5's superoxide-generating activity"}
    ]}
  ]
}
